Experimental data published in ChEMBL document CHEMBL3751726, “A stepwise dechlorination/cross-coupling strategy to diversify the vancomycin 'in-chloride'” (2016).
Values after ≈ are worked out from the molar mass of the structure shown.

Assays:
Type in all cases: functional
Staphylococcus aureus [1] = assay: Antimicrobial activity against methicillin-susceptible Staphylococcus aureus ATCC 29213 after 18 to 20 hrs by microdilution method
Summary of the method: (§1)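 Standard microtiter plate-based broth microdilution assay. The top concentration tested was 64 µg/mL, so inhibition that was not reached is reported as >64 µg/mL. The strains are methicillin-susceptible S. aureus ATCC 29213 and vancomycin-susceptible E. faecalis MMX 101.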

Staphylococcus aureus [2] = assay: Antimicrobial activity against methicillin-resistant Staphylococcus aureus MMX 2002 after 18 to 20 hrs by microdilution method
Enterococcus faecalis [3] = assay: Antimicrobial activity against vancomycin-susceptible Enterococcus faecalis MMX 101 after 18 to 20 hrs by microdilution method; summary of the method: as §1
Enterococcus faecalis [4] = assay: Antimicrobial activity against vancomycin-resistant Enterococcus faecalis MMX 202 expressing VanB after 18 to 20 hrs by microdilution method
Enterococcus faecalis [5] = assay: Antimicrobial activity against vancomycin-resistant Enterococcus faecalis MMX 486 expressing VanA after 18 to 20 hrs by microdilution method

SMILES	MIC (Staphylococcus aureus [1])	MIC (Staphylococcus aureus [2])	MIC (Enterococcus faecalis [3])	MIC (Enterococcus faecalis [4])	MIC (Enterococcus faecalis [5])
CN[C@@H](CC(C)C)C(=O)N[C@@H]1C(=O)N[C@H](CC(N)=O)C(=O)N[C@@H]2C(=O)N[C@@H]3C(=O)N[C@@H](C(=O)N[C@H](C(=O)O)c4cc(O)cc(O)c4-c4cc3ccc4O)[C@@H](O)c3ccc(c(-c4ccc(-c5ccccc5)cc4)c3)Oc3cc2cc(c3O[C@@H]2O[C@H](CO)[C@@H](O)[C@H](O)[C@H]2O[C@H]2C[C@](C)(N)[C@H](O)[C@H](C)O2)Oc2ccc(cc2)[C@@H]1O	> 64 µg/mL	> 64 µg/mL	> 64 µg/mL	> 64 µg/mL	> 64 µg/mL
CN[C@@H](CC(C)C)C(=O)N[C@@H]1C(=O)N[C@H](CC(N)=O)C(=O)N[C@@H]2C(=O)N[C@@H]3C(=O)N[C@@H](C(=O)N[C@H](C(=O)O)c4cc(O)cc(O)c4-c4cc3ccc4O)[C@@H](O)c3ccc(c(-c4ccc5[nH]ccc5c4)c3)Oc3cc2cc(c3O[C@@H]2O[C@H](CO)[C@@H](O)[C@H](O)[C@H]2O[C@H]2C[C@](C)(N)[C@H](O)[C@H](C)O2)Oc2ccc(cc2)[C@@H]1O	> 64 µg/mL	> 64 µg/mL	> 64 µg/mL	> 64 µg/mL	> 64 µg/mL
CN[C@@H](CC(C)C)C(=O)N[C@@H]1C(=O)N[C@H](CC(N)=O)C(=O)N[C@@H]2C(=O)N[C@@H]3C(=O)N[C@@H](C(=O)N[C@H](C(=O)O)c4cc(O)cc(O)c4-c4cc3ccc4O)[C@@H](O)c3ccc(c(Cl)c3)Oc3cc2cc(c3O[C@H]2O[C@@H](CO)[C@H](O)[C@@H](O)[C@@H]2O[C@@H]2C[C@@](C)(N)[C@@H](O)[C@@H](C)O2)Oc2ccc(cc2)[C@@H]1O	4 µg/mL (≈ 2.83 µM)	4 µg/mL (≈ 2.83 µM)	8 µg/mL (≈ 5.65 µM)	64 µg/mL (≈ 45.2 µM)	> 64 µg/mL
CN[C@@H](CC(C)C)C(=O)N[C@@H]1C(=O)N[C@H](CC(N)=O)C(=O)N[C@@H]2C(=O)N[C@@H]3C(=O)N[C@@H](C(=O)N[C@H](C(=O)O)c4cc(O)cc(O)c4-c4cc3ccc4O)[C@@H](O)c3ccc(c(-c4cccc(F)c4)c3)Oc3cc2cc(c3O[C@@H]2O[C@H](CO)[C@@H](O)[C@H](O)[C@H]2O[C@H]2C[C@](C)(N)[C@H](O)[C@H](C)O2)Oc2ccc(cc2)[C@@H]1O	> 64 µg/mL	> 64 µg/mL	> 64 µg/mL	> 64 µg/mL	> 64 µg/mL
CN[C@H](CC(C)C)C(=O)N[C@H]1C(=O)N[C@@H](CC(N)=O)C(=O)N[C@H]2C(=O)N[C@H]3C(=O)N[C@H](C(=O)N[C@H](C(=O)O)c4cc(O)cc(O)c4-c4cc3ccc4O)[C@H](O)c3ccc(c(Cl)c3)Oc3cc2cc(c3O[C@@H]2O[C@H](CO)[C@@H](O)[C@H](O)[C@H]2O[C@H]2C[C@](C)(N)[C@H](O)[C@H](C)O2)Oc2ccc(cc2Cl)[C@H]1O [VANCOMYCIN]	–	–	2 µg/mL (≈ 1.38 µM)	8 µg/mL (≈ 5.52 µM)	> 64 µg/mL
CCCCCC/C=C/c1cc2ccc1Oc1cc3cc(c1O[C@@H]1O[C@H](CO)[C@@H](O)[C@H](O)[C@H]1O[C@H]1C[C@](C)(N)[C@H](O)[C@H](C)O1)Oc1ccc(cc1)[C@H](O)[C@H](NC(=O)[C@@H](CC(C)C)NC)C(=O)N[C@H](CC(N)=O)C(=O)N[C@@H]3C(=O)N[C@@H]1C(=O)N[C@@H](C(=O)N[C@H](C(=O)O)c3cc(O)cc(O)c3-c3cc1ccc3O)[C@H]2O	> 64 µg/mL	> 64 µg/mL	> 64 µg/mL	> 64 µg/mL	> 64 µg/mL
CC(=O)NC[C@H]1CN(c2ccc(N3CCOCC3)c(F)c2)C(=O)O1 [LINEZOLID]	–	1 µg/mL (≈ 2.96 µM)	–	–	–
CN[C@@H](CC(C)C)C(=O)N[C@@H]1C(=O)N[C@H](CC(N)=O)C(=O)N[C@@H]2C(=O)N[C@@H]3C(=O)N[C@@H](C(=O)N[C@H](C(=O)O)c4cc(O)cc(O)c4-c4cc3ccc4O)[C@@H](O)c3ccc(c(-c4cccc(C(N)=O)c4)c3)Oc3cc2cc(c3O[C@@H]2O[C@H](CO)[C@@H](O)[C@H](O)[C@H]2O[C@H]2C[C@](C)(N)[C@H](O)[C@H](C)O2)Oc2ccc(cc2)[C@@H]1O	> 64 µg/mL	> 64 µg/mL	> 64 µg/mL	> 64 µg/mL	> 64 µg/mL
CN[C@@H](CC(C)C)C(=O)N[C@@H]1C(=O)N[C@H](CC(N)=O)C(=O)N[C@@H]2C(=O)N[C@@H]3C(=O)N[C@@H](C(=O)N[C@H](C(=O)O)c4cc(O)cc(O)c4-c4cc3ccc4O)[C@@H](O)c3ccc(cc3)Oc3cc2cc(c3O[C@@H]2O[C@H](CO)[C@@H](O)[C@H](O)[C@H]2O[C@H]2C[C@](C)(N)[C@H](O)[C@H](C)O2)Oc2ccc(cc2)[C@@H]1O	8 µg/mL (≈ 5.8 µM)	8 µg/mL (≈ 5.8 µM)	32 µg/mL (≈ 23.2 µM)	> 64 µg/mL	> 64 µg/mL
CN[C@@H](CC(C)C)C(=O)N[C@@H]1C(=O)N[C@H](CC(N)=O)C(=O)N[C@@H]2C(=O)N[C@@H]3C(=O)N[C@@H](C(=O)N[C@H](C(=O)O)c4cc(O)cc(O)c4-c4cc3ccc4O)[C@@H](O)c3ccc(c(-c4cccc(CN)c4)c3)Oc3cc2cc(c3O[C@@H]2O[C@H](CO)[C@@H](O)[C@H](O)[C@H]2O[C@H]2C[C@](C)(N)[C@H](O)[C@H](C)O2)Oc2ccc(cc2)[C@@H]1O	> 64 µg/mL	> 64 µg/mL	> 64 µg/mL	> 64 µg/mL	> 64 µg/mL
CN[C@@H](CC(C)C)C(=O)N[C@@H]1C(=O)N[C@H](CC(N)=O)C(=O)N[C@@H]2C(=O)N[C@@H]3C(=O)N[C@@H](C(=O)N[C@H](C(=O)O)c4cc(O)cc(O)c4-c4cc3ccc4O)[C@@H](O)c3ccc(c(-c4ccoc4)c3)Oc3cc2cc(c3O[C@H]2O[C@@H](CO)[C@H](O)[C@@H](O)[C@@H]2O[C@H]2C[C@](C)(N)[C@H](O)[C@H](C)O2)Oc2ccc(cc2)[C@@H]1O	64 µg/mL (≈ 44.2 µM)	64 µg/mL (≈ 44.2 µM)	> 64 µg/mL	> 64 µg/mL	> 64 µg/mL
